In brackets after ≈: the same amount, converted by molar mass. Activity calls are given as the source filed them. The rule behind the calls is not given here.
Key:
[1] = tested on: Mus musculus; assay: Toxicity against wild type C57BL6 mouse assessed as corneal opacity at 400 ug/ml administered topically 5 times a day by Slit lamp photography; format: organism-based, Cornea; settings: in vivo, topical_or_ocular
In short: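 Mouse eyes given topical drops five times per day at 400 μg/mL; cornea examined by slit lamp photography for clinical signs of toxicity and corneal opacity.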

[2] = Dissociation constant, pKa of the compound; format: physicochemical
[3] = tested on: Staphylococcus aureus; assay: Antibacterial activity against methicillin-resistant Staphylococcus aureus DM09808R obtained from eye isolate after 20 to 22 hrs by CLSI broth macro-dilution method; format: functional
[4] = Selectivity index, ratio of HC50 for rabbit erythrocyte to MIC99 for methicillin-resistant Staphylococcus aureus ATCC 700669; format: functional
[5] = tested on: Staphylococcus aureus; assay: Antibacterial activity against methicillin-resistant Staphylococcus aureus DM21455 assessed as reduction in viable count at 4 X MIC after 10 mins by surface-spread plate method relative to control; format: functional
[6] = tested on: Staphylococcus aureus; assay: Antibacterial activity against methicillin-resistant Staphylococcus aureus DM21455 assessed as reduction in viable count at 2 X MIC after 5 mins by surface-spread plate method relative to control; format: functional
[7] = tested on: Staphylococcus aureus; assay: Antibacterial activity against methicillin-resistant Staphylococcus aureus DR68004 obtained from blood isolate after 20 to 22 hrs by CLSI broth macro-dilution method; format: functional
[8] = Selectivity index, ratio of HC50 for rabbit erythrocyte to MIC99 for Streptococcus faecium ATCC 10541; format: functional
[9] = tested on: Staphylococcus aureus; assay: Antibacterial activity against vancomycin-intermediate resistant Staphylococcus aureus 10:DB6506 after 20 to 22 hrs by multipassage resistance selection method; format: functional, organism-based
[10] = Selectivity index, ratio of HC50 for rabbit erythrocyte to MIC99 for methicillin-resistant Staphylococcus aureus DM21595; format: functional
[11] = tested on: Staphylococcus aureus; assay: Antimicrobial activity against in Staphylococcus aureus assessed as disruption of bacterial membrane at 10 uM by fluorescence microscopy; format: functional, organism-based
In short: (§1)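 S. aureus DM4001 treated with 10 μM agent and incubated with the membrane-impermeant nucleic-acid dye SYTOX Green. Permeabilization was read as increased fluorescence intensity and confirmed by fluorescence microscopy counting green-stained cells.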

[12] = Hemolytic activity against rabbit erythrocytes after 60 mins by spectrophotometric analysis; format: ADME, cell-based, Oryctolagus cuniculus, Erythrocyte
[13] = tested on: Staphylococcus aureus; assay: Antibacterial activity against methicillin-resistant Staphylococcus aureus DM21455 assessed as reduction in viable count after 5 to 10 mins by surface-spread plate method; format: functional, organism-based
[14] = Selectivity index, ratio of HC50 for rabbit erythrocyte to MIC99 for […] ATCC 12228; format: functional
[15] = tested on: Staphylococcus aureus; assay: Antibacterial activity against Staphylococcus aureus ATCC 6538P after 20 to 22 hrs by CLSI broth macro-dilution method; format: functional
[16] = tested on: Staphylococcus aureus; assay: Antimicrobial activity against Staphylococcus aureus DM4001 assessed as depolarization of bacterial membrane at 12.5 ug/ml by DiSC3-5-based cytoplasmic membrane depolarization assay; format: functional, organism-based
In short: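 Clinical S. aureus DM4001 was loaded with the membrane-potential dye DiSC3-5, which self-quenches in polarized membranes. Agent added at 12.5 μg/mL. Depolarization was read as the rise in fluorescence intensity (counts per second) over time.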

[17] = tested on: Staphylococcus aureus; assay: Antibacterial activity against Staphylococcus aureus ATCC 29737 after 20 to 22 hrs by CLSI broth macro-dilution method; format: functional
[18] = tested on: Mus musculus; assay: Toxicity against wild type C57BL6 mouse at 50 mg/kg, ip after 24 hrs; format: organism-based; design: dose 50 mg/kg, route intraperitoneal; settings: in vivo
In short: (§2)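 Mice received a single bolus injection, 25 mg/kg intravenous or 50 mg/kg intraperitoneal, with survival recorded at 24 h; 2 animals per route.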

[19] = Selectivity index, ratio of HC50 for rabbit erythrocyte to MIC99 for Enterococcus faecalis ATCC 29212; format: functional
[20] = tested on: Staphylococcus aureus; assay: Antibacterial activity against methicillin-resistant Staphylococcus aureus DM21455 after 20 to 22 hrs by multipassage resistance selection method; format: functional, organism-based
[21] = Toxicity against New Zealand White rabbit corneal epithelium assessed as effect on wound closure at 50 ug/ml by Slit lamp photography relative to control; format: tissue-based, Oryctolagus cuniculus, Cornea; settings: in vivo
In short: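 A 5 mm corneal epithelial abrasion was made with a sterile trephine and the epithelium removed with a mini blade. Eyes were treated with saline, vancomycin 50 μg/mL, or agent 50 μg/mL. Wound closure was tracked over time from fluorescein-stained photographs of defect size.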

[22] = tested on: Staphylococcus aureus; assay: Antibacterial activity against methicillin-resistant Staphylococcus aureus DR42412 obtained from sputum isolate after 20 to 22 hrs by CLSI broth macro-dilution method; format: functional
[23] = tested on: Enterococcus faecium; assay: Antibacterial activity against Streptococcus faecium ATCC 10541 after 20 to 22 hrs by CLSI broth macro-dilution method; format: functional
[24] = tested on: Staphylococcus aureus; assay: Antibacterial activity against Staphylococcus aureus ATCC 29213 after 20 to 22 hrs by CLSI broth macro-dilution method; format: functional
[25] = Selectivity index, ratio of HC50 for rabbit erythrocyte to MIC99 for Staphylococcus aureus ATCC 6538; format: functional
[26] = tested on: Staphylococcus aureus; assay: Antibacterial activity against methicillin-resistant Staphylococcus aureus DM21455 assessed as log reduction in CFU at 0.5 X MIC to 1 X MIC after 2 hrs by surface-spread plate method relative to control; format: functional
[27] = Selectivity index, ratio of HC50 for rabbit erythrocyte to MIC99 for methicillin-resistant Staphylococcus aureus DR68004; format: functional
[28] = tested on: Klebsiella pneumoniae; assay: Antibacterial activity against Klebsiella pneumoniae ATCC 10031 after 20 to 22 hrs by CLSI broth macro-dilution method; format: functional
[29] = tested on: Enterococcus faecalis; assay: Antibacterial activity against Enterococcus faecalis ATCC 29212 after 20 to 22 hrs by CLSI broth macro-dilution method; format: functional
[30] = tested on: Staphylococcus aureus; assay: Antibacterial activity against Staphylococcus aureus ATCC 6538 after 20 to 22 hrs by CLSI broth macro-dilution method; format: functional
[31] = tested on: Pseudomonas aeruginosa; assay: Antibacterial activity against Pseudomonas aeruginosa ATCC 27853 after 20 to 22 hrs by CLSI broth macro-dilution method; format: functional
[32] = tested on: Staphylococcus aureus; assay: Antibacterial activity against methicillin-resistant Staphylococcus aureus clinical isolate DM21455 after 20 to 22 hrs by CLSI broth macro-dilution method; format: functional
[33] = Partition coefficient, log P of the compound by HPLC analysis; format: physicochemical; settings: octanol/water; read-out: logP
In short: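 Partition coefficient measured by HPLC following OECD guidelines for the testing of chemicals.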

[34] = tested on: Staphylococcus aureus; assay: Antibacterial activity against methicillin-resistant Staphylococcus aureus DB57964/04 after 20 to 22 hrs by CLSI broth macro-dilution method; format: functional
[35] = tested on: Mus musculus; assay: Toxicity against wild type C57BL6 mouse at 25 mg/kg, iv after 24 hrs; format: organism-based; design: dose 25 mg/kg, route intravenous; settings: in vivo; in short: as §2
[36] = tested on: Staphylococcus aureus; assay: Antibacterial activity against methicillin-resistant Staphylococcus aureus ATCC […] after 20 to 22 hrs by CLSI broth macro-dilution method; format: functional
[37] = tested on: Staphylococcus aureus; assay: Antibacterial activity against Staphylococcus aureus ATCC 700699 at 4 X MIC after 20 to 22 hrs; format: functional, organism-based
[38] = Selectivity ratio of HC50 for rabbit erythrocyte to MIC99 for methicillin-resistant Staphylococcus aureus clinical isolate DM21455; format: functional
[39] = tested on: Enterococcus faecalis; assay: Antibacterial activity against Enterococcus faecalis ATCC 29212 after 20 to 22 hrs by multipassage resistance selection method; format: functional, organism-based
[40] = tested on: Staphylococcus aureus; assay: Antimicrobial activity against Staphylococcus aureus assessed as disruption of bacterial membrane at 10 uM by SYTOX green uptake assay; format: functional, organism-based; in short: as §1
[41] = tested on: Staphylococcus epidermidis; assay: Antibacterial activity against Staphylococcus epidermidis ATCC 12228 after 20 to 22 hrs by CLSI broth macro-dilution method
[42] = Selectivity index, ratio of HC50 for rabbit erythrocyte to MIC99 for methicillin-resistant Staphylococcus aureus DM09808R; format: functional
[43] = tested on: Staphylococcus aureus; assay: Antibacterial activity against methicillin-resistant Staphylococcus aureus DM21595 obtained from wound isolate after 20 to 22 hrs by CLSI broth macro-dilution method; format: functional
[44] = tested on: Staphylococcus aureus; assay: Antibacterial activity against vancomycin-intermediate resistant Staphylococcus aureus 10:DB6506 after 20 to 22 hrs by CLSI broth macro-dilution method; format: functional
[45] = Selectivity index, ratio of HC50 for rabbit erythrocyte to MIC99 for Staphylococcus aureus ATCC 29737; format: functional
[46] = Selectivity index, ratio of HC50 for rabbit erythrocyte to MIC99 for methicillin-resistant Staphylococcus aureus DR42412; format: functional
[47] = tested on: Staphylococcus aureus; assay: Antimicrobial activity against Staphylococcus aureus DM4001 assessed as morphological changes by scanning electron microscopy relative to control; format: functional, organism-based
[48] = Selectivity index, ratio of HC50 for rabbit erythrocyte to MIC99 for Staphylococcus aureus ATCC 6538P; format: functional
[49] = Selectivity index, ratio of HC50 for rabbit erythrocyte to MIC99 for methicillin-resistant Staphylococcus aureus DB57964/04; format: functional
[50] = Selectivity ratio of HC50 for rabbit erythrocyte to MIC99 for Staphylococcus aureus ATCC 29213; format: functional
[51] = Selectivity index, ratio of HC50 for rabbit erythrocyte to MIC99 for Staphylococcus aureus 10:DB6506; format: functional

With `CCN(CC)CCCCOc1cc2oc3cc(OCCCCN(CC)CC)c(OC)c(CC=C(C)C)c3c(=O)c2c(O)c1CC=C(C)C` the Activity [1] was “Non-toxic”, the pKa [2] was 11 and the MIC [3] was 1.56 µg/mL (≈ 2.35 µM). The “Selectivity Index” value [4] was 206.3, the Activity [5] was 99.9% and the Activity [6] was 99.9%. The MIC [7] was 1.56 µg/mL (≈ 2.35 µM), the “Selectivity Index” value [8] was 100.5 and the Activity [9] was “Active”. For the same compound, the “Selectivity Index” value [10] was 50.3, the Activity [11] was “Active” and the HC50 at 1 h [12] was 19.6 µM. For the same compound, the Activity [13] was “Dose-dependent effect”, the “Selectivity Index” value [14] was 25.1 and the MIC [15] was 0.78 µg/mL (≈ 1.17 µM). For the same compound, the Activity [16] was “Active”, the MIC [17] was 1.56 µg/mL (≈ 2.35 µM) and the Activity [18] was “Non-toxic”. For the same compound, the “Selectivity Index” value [19] was 25.1, the Activity [20] was “Active” and the Activity [21] was “Non-toxic”. It also gave an MIC [22] of 0.39 µg/mL (≈ 0.587 µM), an MIC [23] of 0.195 µg/mL (≈ 0.293 µM) and an MIC99 [24] of 0.39 µg/mL (≈ 0.587 µM). The “Selectivity Index” value [25] was 12.6, the FC [26] was 3 and the “Selectivity Index” value [27] was 12.6. It also gave an MIC [28] of 40 µg/mL (≈ 60.2 µM), an MIC [29] of 0.78 µg/mL (≈ 1.17 µM) and an MIC [30] of 1.56 µg/mL (≈ 2.35 µM). For the same compound, the MIC [31] was 50 µg/mL (≈ 75.2 µM), the MIC99 [32] was 0.39 µg/mL (≈ 0.587 µM) and the logP [33] was 6.72. The MIC [34] was 0.78 µg/mL (≈ 1.17 µM), the Activity [35] was “Non-toxic” and the MIC [36] was 0.095 µg/mL (≈ 0.143 µM). The Activity [37] was “Active”, the Selectivity ratio [38] was 50.3 and the Activity [39] was “Active”. The Activity [40] was “Active”, the MIC [41] was 0.78 µg/mL (≈ 1.17 µM) and the “Selectivity Index” value [42] was 12.6. For the same compound, the MIC [43] was 0.39 µg/mL (≈ 0.587 µM), the MIC [44] was 0.78 µg/mL (≈ 1.17 µM) and the “Selectivity Index” value [45] was 12.6. The “Selectivity Index” value [46] was 50.3, the Activity [47] was “Active” and the “Selectivity Index” value [48] was 25.1. The “Selectivity Index” value [49] was 25.1, the Selectivity ratio [50] was 50.3 and the “Selectivity Index” value [51] was 25.1.

Source: ChEMBL document CHEMBL2331269, “Design and synthesis of amphiphilic xanthone-based, membrane-targeting antimicrobials with improved membrane selectivity” (J Med Chem, 2013)
